The record followed here is ChEMBL document CHEMBL4342521 (J Med Chem, 2020).

The structures appear in SMILES notation. Active and inactive are the calls of the source. The rule behind the calls is not given here.

The subject of data set [1] is MOLT-4. In words: Antiproliferative activity against human MOLT4 cells assessed as reduction in cell viability after 48 hrs by CellTiter-Blue assay. It counts as functional. To be noted: MOLT-4, 48 h, read-out: LC50 (the source's name). Summed up:
(§1)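 Cells grown in RPMI1640 with 10% FBS at 37 °C, 5% CO₂. 5,000–10,000 cells/well were pre-incubated overnight, and a time-zero CellTiter-Blue read was taken. Six 10-fold dilutions (top final 10 μM) were applied for 48 h, followed by 0.125 mg/mL CellTiter-Blue for 2–4 h. Resorufin fluorescence was read at ex 560/em 590 nm. […] Triplicates.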

In data set [2] the test system is SNB-19. In words: Antiproliferative activity against human SNB19 cells assessed as reduction in cell viability after 48 hrs by CellTiter-Blue assay. To be noted: SNB-19, 48 h, read-out: LC50 (the source's name). Type of data set: functional. Summed up:
as §1

Data set [3] can be described thus: Mutagenecity in Salmonella typhimurium TA100 at 10 uM in presence of S9 liver homogenate after 2 to 3 days by mini-Ames test. It counts as toxicity. To be noted: salmonella enterica subsp. enterica serovar typhimurium, s9, 10 µM. Summed up: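 Compound was tested at a final 10 μM undiluted plus four serial dilutions, with S9 mix and glucose/biotin/trace-histidine exposure solution, for 100 min at 37 °C. Reversion medium was added and cultures dispensed to 96 wells for 2–3 days at 37 °C. Yellow or partial-yellow wells were scored positive; 2-aminoanthracene was the positive control.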

For data set [4], the system named is RS4-11. In words: Effect on LC3 degradation in human RS4:11 cells harboring wild type p53/FLT3 at 50 to 200 nM after 24 hrs by Western blot analysis. Type of data set: functional, cell-based. The gist of the method: (§2)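 Cells (1,500,000 per well) grown 12 h, then drug-treated as specified. Lysed in RIPA buffer, sonicated, centrifuged, protein normalized by BCA. Run on 4–12% Bis-Tris gels in MES, transferred, probed overnight at 4 °C with primary antibodies at 1/1000. Actin served as reference for LC3-II quantitation.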

The subject of data set [5] is PC-3. Description: Antiproliferative activity against human PC3 cells assessed as reduction in cell viability after 48 hrs by CellTiter-Blue assay. Type of data set: functional. Particulars: PC-3, 48 h, read-out: LC50 (the source's name). The gist of the method:
as §1

The subject of data set [6] is K562. Description: Antiproliferative activity against human K562 cells assessed as reduction in cell viability after 48 hrs by CellTiter-Blue assay. It counts as functional. Particulars: K562, 48 h, read-out: LC50 (the source's name). Summed up:
as §1

Data set [7] concerns HL-60. In words: Effect on c-Flip protein degradation in p53 null human HL60 cells harboring wild type FLT3 at 50 to 200 nM after 24 hrs by Western blot analysis. It counts as functional, cell-based. Summed up:
as §2

Data set [8] has as its system RS4-11. Description: Upregulation of P21WAF1/Cip1 protein expression in human RS4:11 cells harboring wild type p53/FLT3 at 50 to 200 nM after 24 hrs by Western blot analysis. It counts as functional, cell-based. The gist of the method: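 RS4;11 cells were cultured in RPMI-1640 with 10% FBS and HL-60 cells in IMDM with 20% FBS. Cells were plated at 1,500,000 per well, grown 12 h, then drug-treated. Lysis was in RIPA buffer with sonication and centrifugation, and loading was normalized by BCA. Lysates were run on 4–12% Bis-Tris gels in MES buffer and transferred, and membranes were probed overnight at 4 °C with 1/1000 primary antibodies.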

The subject of data set [9] is SW-620. In words: Antiproliferative activity against human SW620 cells assessed as reduction in cell viability after 48 hrs by CellTiter-Blue assay. Type of data set: functional. To be noted: SW-620, 48 h, read-out: LC50 (the source's name). The gist of the method:
(§3)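 NCI-60 panel lines grown in RPMI1640 with 10% FBS at 37 °C, 5% CO₂. Seeded at 5,000–10,000 cells/well and pre-incubated overnight. Exposed for 48 h to six 10-fold dilutions (top final 10 μM), with a time-zero plate read at dosing. CellTiter-Blue (0.125 mg/mL) for 2–4 h, fluorescence 560/590 nm, triplicate curves.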

In data set [10] the target is Histone deacetylase 5 (Homo sapiens, UniProt Q9UQL6). In words: Inhibition of recombinant human HDAC5 using Boc-Lys (trifluoroacetyl)-AMC as substrate preincubated for 1 hr followed by substrate addition and measured after 2 hrs by fluorescence based micro plate reader analysis. Summed up:
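Recombinant enzyme was preincubated with serially varied inhibitor for 1 h at 30 °C. Boc-Lys(trifluoroacetyl)-AMC was then added to a final 50 μM and incubated 2 h at 30 °C. The reaction was stopped with developer containing trypsin and TSA, and fluorescence (ex 360/em 460 nm) was read 30 min later. Inhibition was taken relative to control wells and fitted to a variable-slope log(inhibitor) curve. Values are the mean of at least three experiments.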

The subject of data set [11] is RXF 393. In words: Antiproliferative activity against human RXF393 cells assessed as reduction in cell viability after 48 hrs by CellTiter-Blue assay. It counts as functional. Particulars: RXF 393, 48 h, read-out: LC50 (the source's name). Summed up: as §1
In data set [12] the test system is NCI-H226. Description: Antiproliferative activity against human NCI-H226 cells assessed as reduction in cell viability after 48 hrs by CellTiter-Blue assay. Type of data set: functional. To be noted: NCI-H226, 48 h, read-out: LC50 (the source's name). The gist of the method:
as §1

In data set [13] the test system is HL-60. Description: Antiproliferative activity agaisnt p53 null human HL60 cells at 10 uM after 48 hrs by CellTiter-blue assay. It counts as functional, cell-based.
For data set [14], the system named is MV4-11. In words: Antiproliferative activity agaisnt human MV4-11 cells expressing wild type p53/FLT3-ITD mutant assessed as cell death at 10 uM after 48 hrs by CellTiter-blue assay. Type of data set: functional, cell-based.
Data set [15] relates to TK-10. Description: Antiproliferative activity against human TK10 cells assessed as reduction in cell viability after 48 hrs by CellTiter-Blue assay. Type of data set: functional. To be noted: TK-10, 48 h, read-out: LC50 (the source's name). Summed up:
as §3

Data set [16] relates to RS4-11. In words: Induction of apoptosis in human RS4:11 cells harboring wild type p53/FLT3 assessed as cleavage of pro-caspase 3 at 200 nM after 24 hrs by Western blot analysis. It counts as functional, cell-based. Summed up: as §2
The target in data set [17] is Protein deacetylase HDAC6 (Homo sapiens) (UniProt Q9UBN7). In words: Inhibition of HDAC6 in human MV4-11 cells assessed as tubulin acetylation at 500 nM incubated for 3 hrs followed by compound washout and measured after 30 mins to 6 hrs by Western blot analysis. It counts as cell-based. The gist of the method:
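MV4-11 cells exposed for 3 h, drug washed out, then cultured drug-free for 30 min, 1, 3 or 6 h. Acetylation read by western blot; t = 0 taken right after the 3 h exposure.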

The test system of data set [18] is NCI-H23. In words: Antiproliferative activity against human NCI-H23 cells assessed as reduction in cell viability after 48 hrs by CellTiter-Blue assay. To be noted: NCI-H23, 48 h, read-out: LC50 (the source's name). It counts as functional. Summed up: as §1
Data set [19] relates to HCT-116. Description: Antiproliferative activity against human HCT116 cells assessed as reduction in cell viability after 48 hrs by CellTiter-Blue assay. Type of data set: functional. To be noted: HCT-116, 48 h, read-out: LC50 (the source's name). The gist of the method: as §1
Data set [20] deals with Matrix metalloproteinase-9 (Homo sapiens) (UniProt P14780). In words: Inhibition of MMP-9 (unknown origin) at 10 to 50 uM incubated for 10 to 15 mins and measured after 2 hrs by fluorescence based assay. Summed up:
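MMP-2/MMP-9 in activation buffer with test agent (final 50 and 10 μM), 10–15 min incubation, then fluorogenic substrate added. Incubated 2 h at 37 °C; fluorescence read at 320/405 nm. Kit MMP inhibitor was the positive control.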

Sequence of Histone deacetylase 5 (Q9UQL6 whole entry): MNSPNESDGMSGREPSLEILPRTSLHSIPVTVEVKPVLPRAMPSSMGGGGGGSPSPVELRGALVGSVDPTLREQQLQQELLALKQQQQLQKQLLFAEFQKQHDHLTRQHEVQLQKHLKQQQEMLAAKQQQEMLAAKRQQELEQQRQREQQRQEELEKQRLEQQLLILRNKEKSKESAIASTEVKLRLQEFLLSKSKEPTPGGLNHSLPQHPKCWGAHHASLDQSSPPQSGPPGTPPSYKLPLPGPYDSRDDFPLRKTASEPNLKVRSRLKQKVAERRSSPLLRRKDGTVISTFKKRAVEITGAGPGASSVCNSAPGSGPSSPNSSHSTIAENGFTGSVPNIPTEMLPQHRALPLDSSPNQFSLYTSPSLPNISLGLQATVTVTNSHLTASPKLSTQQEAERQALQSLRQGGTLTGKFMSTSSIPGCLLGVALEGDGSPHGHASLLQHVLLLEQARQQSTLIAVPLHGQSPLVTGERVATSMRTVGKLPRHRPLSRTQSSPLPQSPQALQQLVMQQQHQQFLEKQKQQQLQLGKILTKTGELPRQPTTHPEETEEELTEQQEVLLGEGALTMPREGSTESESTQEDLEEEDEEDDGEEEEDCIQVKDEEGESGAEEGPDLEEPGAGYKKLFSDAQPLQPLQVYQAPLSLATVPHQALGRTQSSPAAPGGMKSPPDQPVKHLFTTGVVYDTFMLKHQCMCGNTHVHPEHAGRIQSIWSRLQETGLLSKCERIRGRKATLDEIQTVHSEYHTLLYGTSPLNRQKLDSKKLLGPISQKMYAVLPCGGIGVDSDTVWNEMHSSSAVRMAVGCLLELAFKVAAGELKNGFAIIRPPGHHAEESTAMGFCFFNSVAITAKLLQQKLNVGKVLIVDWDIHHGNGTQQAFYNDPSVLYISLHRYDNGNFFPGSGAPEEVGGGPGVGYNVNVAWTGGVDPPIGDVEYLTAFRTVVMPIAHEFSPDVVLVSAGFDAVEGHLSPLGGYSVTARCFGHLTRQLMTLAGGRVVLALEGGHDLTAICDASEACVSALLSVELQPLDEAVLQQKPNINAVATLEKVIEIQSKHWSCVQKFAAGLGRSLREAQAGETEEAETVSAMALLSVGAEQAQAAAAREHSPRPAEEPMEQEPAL
Sequence of Protein deacetylase HDAC6 (Homo sapiens) (Q9UBN7 whole entry): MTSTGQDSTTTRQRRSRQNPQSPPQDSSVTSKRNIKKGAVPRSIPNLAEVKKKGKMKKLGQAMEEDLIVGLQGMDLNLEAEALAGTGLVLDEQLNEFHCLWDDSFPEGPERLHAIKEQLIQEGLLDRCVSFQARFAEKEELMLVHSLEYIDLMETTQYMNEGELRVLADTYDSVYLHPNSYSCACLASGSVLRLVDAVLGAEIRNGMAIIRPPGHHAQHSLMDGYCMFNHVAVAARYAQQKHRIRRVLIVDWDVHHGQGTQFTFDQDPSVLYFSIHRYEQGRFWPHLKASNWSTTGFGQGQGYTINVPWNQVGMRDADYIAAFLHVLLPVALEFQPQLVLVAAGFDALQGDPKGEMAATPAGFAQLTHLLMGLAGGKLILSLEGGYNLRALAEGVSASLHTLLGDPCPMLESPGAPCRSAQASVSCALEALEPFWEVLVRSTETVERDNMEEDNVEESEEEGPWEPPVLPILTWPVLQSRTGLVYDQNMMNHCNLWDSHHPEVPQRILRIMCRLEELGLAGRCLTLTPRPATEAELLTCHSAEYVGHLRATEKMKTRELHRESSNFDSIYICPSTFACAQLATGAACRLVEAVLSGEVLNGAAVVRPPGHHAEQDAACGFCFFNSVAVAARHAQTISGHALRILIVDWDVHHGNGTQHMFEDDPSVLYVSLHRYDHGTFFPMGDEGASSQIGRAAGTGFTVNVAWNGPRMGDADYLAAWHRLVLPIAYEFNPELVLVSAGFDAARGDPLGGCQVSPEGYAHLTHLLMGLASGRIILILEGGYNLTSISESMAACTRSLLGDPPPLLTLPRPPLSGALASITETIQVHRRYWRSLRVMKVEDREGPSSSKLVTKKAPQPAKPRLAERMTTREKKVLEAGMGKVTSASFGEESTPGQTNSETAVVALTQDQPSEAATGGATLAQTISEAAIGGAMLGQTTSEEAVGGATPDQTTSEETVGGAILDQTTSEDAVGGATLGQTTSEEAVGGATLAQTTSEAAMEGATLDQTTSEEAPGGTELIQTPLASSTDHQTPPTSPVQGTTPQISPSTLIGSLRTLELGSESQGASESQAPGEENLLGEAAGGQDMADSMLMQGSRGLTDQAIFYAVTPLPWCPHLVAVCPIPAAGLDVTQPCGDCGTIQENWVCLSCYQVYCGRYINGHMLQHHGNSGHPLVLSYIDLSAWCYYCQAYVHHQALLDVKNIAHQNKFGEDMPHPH
Sequence of Matrix metalloproteinase-9 (Homo sapiens) (P14780 whole entry): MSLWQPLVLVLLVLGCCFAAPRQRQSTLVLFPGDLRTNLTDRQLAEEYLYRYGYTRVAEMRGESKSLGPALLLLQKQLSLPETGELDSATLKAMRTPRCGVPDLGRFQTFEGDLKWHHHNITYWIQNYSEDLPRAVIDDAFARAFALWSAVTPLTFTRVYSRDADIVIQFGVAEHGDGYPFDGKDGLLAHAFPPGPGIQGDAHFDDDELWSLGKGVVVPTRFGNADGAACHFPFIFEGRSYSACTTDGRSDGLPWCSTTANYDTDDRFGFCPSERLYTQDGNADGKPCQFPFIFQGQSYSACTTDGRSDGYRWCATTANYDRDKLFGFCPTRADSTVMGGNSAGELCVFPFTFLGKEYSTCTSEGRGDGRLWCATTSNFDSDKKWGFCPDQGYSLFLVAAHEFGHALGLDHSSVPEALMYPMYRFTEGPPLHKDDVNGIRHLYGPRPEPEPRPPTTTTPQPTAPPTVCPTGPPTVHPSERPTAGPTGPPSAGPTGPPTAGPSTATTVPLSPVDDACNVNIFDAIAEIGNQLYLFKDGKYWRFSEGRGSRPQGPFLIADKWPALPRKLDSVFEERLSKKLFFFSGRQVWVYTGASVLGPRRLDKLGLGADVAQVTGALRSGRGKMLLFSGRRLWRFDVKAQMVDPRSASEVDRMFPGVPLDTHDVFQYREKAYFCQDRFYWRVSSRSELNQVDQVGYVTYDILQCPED

In the case of `CCCNNC(=O)/C=C/c1ccc(CNCCc2c(C)[nH]c3ccccc23)cc1.O=C(O)C(F)(F)F`, the CC50 in data set [1] is above 10 µM; in data set [2] it was above 10 µM; in data set [5] it was above 10 µM; in data set [6], above 10 µM; in data set [9], above 10 µM; in data set [11], 0.666 µM. The CC50 in data set [12] was 0.46 µM; in [15] it was above 10 µM; in data set [18] it was above 10 µM; in [19], 0.879 µM. Further, in data set [3], the Activity entry was “Non-Toxic”. Further, the result in [4] was inactive. The result in data set [7], in data set [8], in data set [13], in data set [14] and in [16] was Active. Moreover, the IC50 in data set [10] is above 10 µM. The inhibition entry in [17] and in data set [20] was “inactive” in each case.
